# Laboratory results reported in ChEMBL document CHEMBL1132712, “Bisphosphonate prodrugs: synthesis and in vitro evaluation of novel clodronic acid dianhydrides as bioreversible prodrugs of clodronate” (J Med Chem, 1999).
# Assays:
# [1] = The aqueous solubility in phosphate buffer; assay type: physicochemical; conditions: read-out: S
# How it was run: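 Excess solid added to phosphate buffer (50 mM, μ = 0.15, pH 7.4) at room temperature and vortexed 30 min. pH checked and adjusted during solubilization. Suspension centrifuged and filtered (0.45 membrane). Filtrate quantified by HPLC.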
# [2] = The apparent partition coefficient at pH 2.0; assay type: physicochemical; conditions: octanol/water
# How it was run: (§1)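 1-Octanol/phosphate buffer (50 mM, μ = 0.15) at pH 2.0 or 7.4. Prodrug (0.8–1.5 mg) in 1.0 mL buffer shaken with 5.0 mL octanol, 1 h at pH 7.4 or 5 min at pH 2.0. Phases separated by centrifugation. Aqueous concentration measured by HPLC before and after shaking. Triplicate, mean reported.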
# [3] = The apparent partition coefficient at pH 7.4; assay type: physicochemical; conditions: octanol/water; how it was run: as §1
# [4] = (§2) Rate data for enzymatic hydrolysis in 80% human serum at pH 7.4; Completely hydrolyzed during 1 min; assay type: ADME; conditions: pH 7.4, 1 min
# Homo sapiens = species on record: Homo sapiens; test: as §2; assay type: ADME, organism-based; conditions: pH 7.4, 1 min
# [5] = Rate data in phosphate buffer at pH 7.4; assay type: ADME
# How it was run: (§3)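 Chemical hydrolysis at 37 °C in phosphate buffer (50 mM, μ = 0.15) at pH 2.0 or 7.4. Prodrug (12 mg) dissolved in preheated buffer. Samples withdrawn at intervals and assayed by HPLC. Pseudo-first-order rate constants calculated from the buffer hydrolysis data.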
# [6] = Rate data in phosphate buffer at pH 2.0; assay type: ADME; how it was run: as §3
# [7] = (§4) Rate data for enzymatic hydrolysis in 80% human serum at pH 7.4; assay type: ADME
# [8] = as §4; assay type: ADME, organism-based
SMILES,solubility [1] [mg/mL],logD [2],logD [3],K obs [4],T1/2 (Homo sapiens),K obs [5] [min⁻¹],half-life [5] [h],K obs [6] [min⁻¹],half-life [6] [h],K obs [7] [min⁻¹],half-life [8] [h]
CC(=O)OP(=O)([O-])C(Cl)(Cl)P(=O)([O-])OC(C)=O.[Na+].[Na+],190,-1.4,-2.2,Completely hydrolyzed during 1 min,Completely hydrolyzed during 1 min,0.00076,15.2,0.016,0.75,–,–
CCCC(=O)OP(=O)([O-])C(Cl)(Cl)P(=O)([O-])OC(=O)CCC.[Na+].[Na+],172,-1.9,-2.3,Completely hydrolyzed during 1 min,Completely hydrolyzed during 1 min,0.00037,31.3,0.014,0.817,–,–
O=C(OP(=O)([O-])C(Cl)(Cl)P(=O)([O-])OC(=O)c1ccccc1)c1ccccc1.[Na+].[Na+],6,-1.5,-2.3,Completely hydrolyzed during 1 min,Completely hydrolyzed during 1 min,0.000049,235,0.00004,286,–,–
CC(C)(C)C(=O)OP(=O)([O-])C(Cl)(Cl)P(=O)([O-])OC(=O)C(C)(C)C.[Na+].[Na+],23.5,-2,-2.3,–,–,0.000015,790,0.0013,8.6,0.0035,3.3
